From PubChem BioAssay
Active and inactive are the calls of the source. Cut-off read from the data, not from the text of the source, unless noted: active = inhibition above about 30%; inactive = the rest.

Key:
[1] = reducers of endogenous Her2 protein level, primary screen, SKBR3 breast tumor cells, AlphaScreen, ATP viability (AID 461;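 active = Her2 level under about 52% in both replicate screens, with viability over 70% of control, limit read from the data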;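 for Her2 level: lower value means less Her2 protein in the cells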;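 for viability: percent of carrier control wells set as 100% viability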); conditions: 18-24 h, measured here: SKBR3 viability, ATP luminescence, at 10 µM
[2] = target: Receptor tyrosine-protein kinase erbB-2 (Homo sapiens) (UniProt P04626); experiment: as above; conditions: 18-24 h, at 10 µM, stronger effect = lower value
Sequence of Receptor tyrosine-protein kinase erbB-2 (Homo sapiens) (P04626 whole entry, looked up): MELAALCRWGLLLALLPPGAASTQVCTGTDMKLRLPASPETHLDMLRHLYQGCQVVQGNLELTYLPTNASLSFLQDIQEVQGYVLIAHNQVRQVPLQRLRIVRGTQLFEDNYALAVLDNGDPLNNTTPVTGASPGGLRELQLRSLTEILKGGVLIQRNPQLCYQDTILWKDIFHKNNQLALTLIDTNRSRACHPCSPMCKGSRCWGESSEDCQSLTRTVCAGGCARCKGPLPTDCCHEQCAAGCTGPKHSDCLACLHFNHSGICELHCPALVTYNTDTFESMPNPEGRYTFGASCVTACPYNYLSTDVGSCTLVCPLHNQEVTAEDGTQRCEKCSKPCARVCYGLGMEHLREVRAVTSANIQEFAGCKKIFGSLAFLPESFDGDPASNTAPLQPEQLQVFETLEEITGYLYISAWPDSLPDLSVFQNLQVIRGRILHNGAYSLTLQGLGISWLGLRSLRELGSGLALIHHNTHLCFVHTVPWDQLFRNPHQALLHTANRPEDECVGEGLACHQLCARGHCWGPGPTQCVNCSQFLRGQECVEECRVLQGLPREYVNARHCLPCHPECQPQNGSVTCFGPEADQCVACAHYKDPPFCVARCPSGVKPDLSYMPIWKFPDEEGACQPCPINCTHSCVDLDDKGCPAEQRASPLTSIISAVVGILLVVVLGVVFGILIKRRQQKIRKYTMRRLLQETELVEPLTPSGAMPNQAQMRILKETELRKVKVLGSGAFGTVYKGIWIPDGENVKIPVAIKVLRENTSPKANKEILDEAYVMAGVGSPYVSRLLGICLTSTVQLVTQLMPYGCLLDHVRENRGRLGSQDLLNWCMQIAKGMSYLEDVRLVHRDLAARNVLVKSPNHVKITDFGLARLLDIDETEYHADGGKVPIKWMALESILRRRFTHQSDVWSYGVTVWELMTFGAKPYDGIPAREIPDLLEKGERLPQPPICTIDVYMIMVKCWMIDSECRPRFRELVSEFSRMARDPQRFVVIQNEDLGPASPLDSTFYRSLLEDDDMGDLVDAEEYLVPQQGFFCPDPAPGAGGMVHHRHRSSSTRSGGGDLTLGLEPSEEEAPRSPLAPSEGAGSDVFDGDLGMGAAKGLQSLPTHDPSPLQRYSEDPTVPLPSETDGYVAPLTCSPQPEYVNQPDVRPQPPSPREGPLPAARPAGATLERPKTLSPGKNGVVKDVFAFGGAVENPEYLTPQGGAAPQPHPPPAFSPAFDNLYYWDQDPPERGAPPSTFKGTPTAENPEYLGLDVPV

[3] = SK-BR-3 cell growth inhibitors, pilot screen, 24 h, human (AID 572;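 active = viability at or below 10% of carrier control in both of two separate runs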;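 note: compound exposure lasted between 18 and 24 h rather than exactly 24 h; 100% = carrier-treated control wells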); conditions: SK-BR-3 viability, CellTiter-Glo luminescence, at 10 µM, stronger effect = lower value
[4] = HUVEC growth inhibition – cell-based, human, primary screen (AID 575;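 active = viability at or below 30% in both replicate assays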;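 note: 100% = median of untreated cell wells with 0.1% DMSO on each plate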); conditions: HUVEC proliferation, CellTiter-Glo luminescence, 72 h; at 10 µM; stronger effect = lower value
How it was run: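 Timing: 72 h treatment at 37 °C; material: HUVEC primary cells; technique: CellTiter-Glo luminescence measuring cellular ATP; controls: vehicle and MePR control wells; measure: percent of median DMSO-control luminescence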

[5] = growth inhibitors of H69AR lung tumor, primary screen, human, duplicate replicates (AID 580;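 active = viability at or under a set limit in both replicates, limit being median viability minus 3 SD, cut at about 48% in these data, passing the limit was not always enough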;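 note: 100% = mean luminescence of untreated wells and 0% = no signal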); conditions: H69AR lung tumor cells viability, ATP luminescence, 72 h; at 10 µM; stronger effect = lower value
[6] = reversal of MRP1-mediated doxorubicin resistance, pilot screen, H69AR cells, doxorubicin co-treatment (AID 601;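 active = viability loss from added drug above about 55%, and viability with drug at most 40%, in both replicates, limit read from the data, passing the limit was not always enough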); conditions: CellTiter-Glo, 72 h, at 10 µM; for differential viability (reversal): stronger effect = higher value
[7] = 384-well plate pilot, post-Golgi transport modulator project, inhibition of yeast transport mutant growth (AID 636; in the data active = inhibition above about 31%); conditions: absorbance 615 nm, about 18 h, stronger effect = higher value
[8] = growth suppression of yeast trafficking mutant, preliminary HTS, modulators of trafficking downstream of Golgi apparatus project, 1536-format plate, OD 615 nm (AID 637); conditions: yeast transport mutant growth, absorbance 615 nm, 18 h; stronger effect = higher value
[9] = H69AR cells + 2 uM doxorubicin, measured here: viability with 2 uM doxorubicin, stronger effect = lower value
[10] = H69AR cells, compound alone cytotoxicity

Question: For `Cc1ccc(S(=O)(=O)N2CCC(C(=O)N[C@@H](Cc3ccccc3)C(=O)O)CC2)cc1`, which viability [1] is on record?
Answer: 104%

Question: And the Her2 level [2]?
Answer: 174% (inactive)

Question: And the viability [3]?
Answer: 104% (inactive)

Question: What about the viability [4] of the same molecule?
Answer: 108% (inactive)

Question: What about the viability [5] of the same molecule?
Answer: 86.9% (inactive)

Question: And the differential viability (reversal) ([6]; H69AR cells + 2 uM doxorubicin)?
Answer: 9.85% (inactive)

Question: And the viability [6, 9]?
Answer: 77.1%

Question: What about the viability [6, 10] of the same molecule?
Answer: 86.9%

Question: What about the inhibition [7] of the same molecule?
Answer: -4.27% (inactive)

Question: And the inhibition [8]?
Answer: -6.13% (inactive)

Question: With `COC(=O)c1cc(OC)c(OCc2cc(C(=O)OC)oc2C)c(OC)c1` as the molecule, how does the viability [1] read?
Answer: 95%

Question: And the Her2 level [2]?
Answer: 89.5% (inactive)

Question: What about the viability [3] of the same molecule?
Answer: 95% (inactive)

Question: And the viability [4]?
Answer: 107% (inactive)

Question: And the viability [5]?
Answer: 90.7% (inactive)

Question: And the differential viability (reversal) ([6]; H69AR cells + 2 uM doxorubicin)?
Answer: 1.03% (inactive)

Question: What about the viability [6, 9] of the same molecule?
Answer: 89.7%

Question: And the viability [6, 10]?
Answer: 90.7%

Question: And the inhibition [7]?
Answer: -9.32% (inactive)

Question: What about the inhibition [8] of the same molecule?
Answer: 1.8% (inactive)

Question: Which results are given for `O=C(CN1C(=O)C2CC=C(Cl)CC2C1=O)Nc1ccc(C(=O)O)cc1` (stereo not given)?
Answer: viability [1]: 127%; Her2 level [2]: 101% (inactive); viability [3]: 127% (inactive); viability [4]: 99.1% (inactive); viability [5]: 94.7% (inactive); differential viability (reversal) ([6]; H69AR cells + 2 uM doxorubicin): -0.64% (inactive); viability [6, 9]: 95.4%; viability [6, 10]: 94.7%; inhibition [7]: -3.55% (inactive); inhibition [8]: -0.16% (inactive)

Question: For `COc1ccccc1OCC(=O)N1CCNC1=O`, which viability [1] is on record?
Answer: 90%

Question: What about the Her2 level [2] of the same molecule?
Answer: 96.5% (inactive)

Question: And the viability [3]?
Answer: 90% (inactive)

Question: And the viability [4]?
Answer: 84% (inactive)

Question: What about the viability [5] of the same molecule?
Answer: 102% (inactive)

Question: And the differential viability (reversal) ([6]; H69AR cells + 2 uM doxorubicin)?
Answer: 12.2% (inactive)

Question: What about the viability [6, 9] of the same molecule?
Answer: 90%

Question: What about the viability [6, 10] of the same molecule?
Answer: 102%

Question: What about the inhibition [7] of the same molecule?
Answer: -1.73% (inactive)

Question: What about the inhibition [8] of the same molecule?
Answer: -0.98% (inactive)

Question: Which viability [1] does the source give for `O=C(Nc1ccc(N2CCOCC2)cc1)c1cccc(S(=O)(=O)N2CCCC2)c1` here?
Answer: 88.5%

Question: And the Her2 level [2]?
Answer: 85% (inactive)

Question: And the viability [3]?
Answer: 88.5% (inactive)

Question: And the viability [4]?
Answer: 96.8% (inactive)

Question: And the viability [5]?
Answer: 98.4% (inactive)

Question: And the differential viability (reversal) ([6]; H69AR cells + 2 uM doxorubicin)?
Answer: 5.26% (inactive)

Question: What about the viability [6, 9] of the same molecule?
Answer: 93.1%

Question: And the viability [6, 10]?
Answer: 98.4%

Question: What about the inhibition [7] of the same molecule?
Answer: -5% (inactive)

Question: And the inhibition [8]?
Answer: -2% (inactive)

Question: Which results are given for `O=C1NC(c2ccccc2)(C(F)(F)F)SC2=CCCCCN12` (stereo not given)?
Answer: viability [1]: 90.5%; Her2 level [2]: 106% (inactive); viability [3]: 90.5% (inactive); viability [4]: 86.2% (inactive); viability [5]: 94.3% (inactive); differential viability (reversal) ([6]; H69AR cells + 2 uM doxorubicin): 2.37% (inactive); viability [6, 9]: 92%; viability [6, 10]: 94.3%; inhibition [7]: -3.29% (inactive); inhibition [8]: -3.33% (inactive)

Question: For `CCC(=O)N1CCN(CCN=CC2=C(O)CC(C)(C)CC2=O)CC1`, which viability [1] is on record?
Answer: 90.5%

Question: What about the Her2 level [2] of the same molecule?
Answer: 93.5% (inactive)

Question: And the viability [3]?
Answer: 90.5% (inactive)

Question: And the viability [4]?
Answer: 79.6% (inactive)

Question: And the viability [5]?
Answer: 107% (inactive)

Question: What about the differential viability (reversal) ([6]; H69AR cells + 2 uM doxorubicin) of the same molecule?
Answer: 11.3% (inactive)

Question: And the viability [6, 9]?
Answer: 95.2%

Question: And the viability [6, 10]?
Answer: 107%

Question: And the inhibition [7]?
Answer: -1.6% (inactive)

Question: And the inhibition [8]?
Answer: -6.77% (inactive)

Question: With `CCOCCCNC(=O)C1CCN(S(=O)(=O)N(CC(C)C)CC(C)C)CC1` as the molecule, how does the viability [1] read?
Answer: 121%

Question: What about the Her2 level [2] of the same molecule?
Answer: 100% (inactive)

Question: And the viability [3]?
Answer: 121% (inactive)

Question: And the viability [4]?
Answer: 97.9% (inactive)

Question: What about the viability [5] of the same molecule?
Answer: 111% (inactive)

Question: And the differential viability (reversal) ([6]; H69AR cells + 2 uM doxorubicin)?
Answer: 24% (inactive)

Question: And the viability [6, 9]?
Answer: 87.3%

Question: What about the viability [6, 10] of the same molecule?
Answer: 111%

Question: And the inhibition [7]?
Answer: -4.13% (inactive)

Question: And the inhibition [8]?
Answer: 2.1% (inactive)

Question: With `CC1CCc2cc(F)cc3c(O)c(C(=O)NCC4CCCO4)c(=O)n1c23` (stereo not given) as the molecule, how does the viability [1] read?
Answer: 93.5%

Question: And the Her2 level [2]?
Answer: 94% (inactive)

Question: And the viability [3]?
Answer: 93.5% (inactive)

Question: What about the viability [4] of the same molecule?
Answer: 80.8% (inactive)

Question: What about the viability [5] of the same molecule?
Answer: 85.6% (inactive)

Question: And the differential viability (reversal) ([6]; H69AR cells + 2 uM doxorubicin)?
Answer: -8.57% (inactive)

Question: And the viability [6, 9]?
Answer: 94.2%

Question: What about the viability [6, 10] of the same molecule?
Answer: 85.6%

Question: What about the inhibition [7] of the same molecule?
Answer: 0.66% (inactive)

Question: And the inhibition [8]?
Answer: -9.84% (inactive)

Question: For `COC(=O)c1cn(C(=O)OC)c2ccccc12`, which viability [1] is on record?
Answer: 96.5%

Question: And the Her2 level [2]?
Answer: 102% (inactive)

Question: And the viability [3]?
Answer: 96.5% (inactive)

Question: And the viability [4]?
Answer: 85.1% (inactive)

Question: What about the viability [5] of the same molecule?
Answer: 87.7% (inactive)

Question: And the differential viability (reversal) ([6]; H69AR cells + 2 uM doxorubicin)?
Answer: -0.61% (inactive)

Question: And the viability [6, 9]?
Answer: 88.3%

Question: What about the viability [6, 10] of the same molecule?
Answer: 87.7%

Question: And the inhibition [7]?
Answer: -4.87% (inactive)

Question: And the inhibition [8]?
Answer: 4.1% (inactive)

Question: Which viability [1] does the source give for `O=S(=O)(c1cccc(-c2nnco2)c1)N1CCCC1` here?
Answer: 100%

Question: And the Her2 level [2]?
Answer: 116% (inactive)

Question: What about the viability [3] of the same molecule?
Answer: 100% (inactive)

Question: What about the viability [4] of the same molecule?
Answer: 114% (inactive)

Question: What about the viability [5] of the same molecule?
Answer: 95.4% (inactive)

Question: What about the differential viability (reversal) ([6]; H69AR cells + 2 uM doxorubicin) of the same molecule?
Answer: 2.63% (inactive)

Question: What about the viability [6, 9] of the same molecule?
Answer: 92.8%

Question: And the viability [6, 10]?
Answer: 95.4%

Question: What about the inhibition [7] of the same molecule?
Answer: -3.33% (inactive)

Question: What about the inhibition [8] of the same molecule?
Answer: -7.42% (inactive)

Question: Which viability [1] does the source give for `CC(C)C(OC(=O)c1ccco1)C(=O)NCc1ccccc1` (stereo not given) here?
Answer: 91.5%

Question: And the Her2 level [2]?
Answer: 97% (inactive)

Question: What about the viability [3] of the same molecule?
Answer: 91.5% (inactive)

Question: What about the viability [4] of the same molecule?
Answer: 92.5% (inactive)

Question: What about the viability [5] of the same molecule?
Answer: 99.1% (inactive)

Question: What about the differential viability (reversal) ([6]; H69AR cells + 2 uM doxorubicin) of the same molecule?
Answer: 8.63% (inactive)

Question: And the viability [6, 9]?
Answer: 90.4%

Question: What about the viability [6, 10] of the same molecule?
Answer: 99.1%

Question: And the inhibition [7]?
Answer: 0% (inactive)

Question: What about the inhibition [8] of the same molecule?
Answer: -4.6% (inactive)

Question: Which viability [1] does the source give for `O=C(NCc1cccs1)C1CCN(S(=O)(=O)c2cccs2)CC1` here?
Answer: 103%

Question: And the Her2 level [2]?
Answer: 89% (inactive)

Question: And the viability [3]?
Answer: 103% (inactive)

Question: What about the viability [4] of the same molecule?
Answer: 89.8% (inactive)

Question: What about the viability [5] of the same molecule?
Answer: 102% (inactive)

Question: What about the differential viability (reversal) ([6]; H69AR cells + 2 uM doxorubicin) of the same molecule?
Answer: 26.9% (inactive)

Question: And the viability [6, 9]?
Answer: 74.6%

Question: What about the viability [6, 10] of the same molecule?
Answer: 102%

Question: And the inhibition [7]?
Answer: -5.19% (inactive)

Question: What about the inhibition [8] of the same molecule?
Answer: -4.29% (inactive)

Question: Which viability [1] does the source give for `COc1cc(NC(=O)c2cc(OC)c(OC)c(OC)c2)c(OC)cc1NC(=O)CN1CCCCC1` here?
Answer: 86.5%

Question: And the Her2 level [2]?
Answer: 68.5% (inactive)

Question: And the viability [3]?
Answer: 86.5% (inactive)

Question: And the viability [4]?
Answer: 67.9% (inactive)

Question: And the viability [5]?
Answer: 65.9% (inactive)

Question: What about the differential viability (reversal) ([6]; H69AR cells + 2 uM doxorubicin) of the same molecule?
Answer: -11.7% (inactive)

Question: What about the viability [6, 9] of the same molecule?
Answer: 77.6%

Question: What about the viability [6, 10] of the same molecule?
Answer: 65.9%

Question: And the inhibition [7]?
Answer: -5.27% (inactive)

Question: What about the inhibition [8] of the same molecule?
Answer: -7.5% (inactive)
